Data from ChEMBL document CHEMBL1154457, “Synthesis, anti-tubercular activity and 3D-QSAR study of coumarin-4-acetic acid benzylidene hydrazides” (2008).

Assays:
[1] = test system: Mycobacterium tuberculosis; experiment: Antitubercular activity against Mycobacterium tuberculosis H37Rv at 12.5 ug/mL after 5 to 8 days; assay type: functional
Outline: (§1)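 Inoculum diluted to reach growth index 999 in 5 days. Compound added from DMSO stock to 4 ml radiometric 7H12 (BACTEC-12B) broth; DMSO-only controls. Incubated at 37 °C, GI read daily until control reached 999. %inhibition = (1 − GI test/GI control) × 100.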

[2] = test system: Mycobacterium tuberculosis; experiment: Antitubercular activity against Mycobacterium tuberculosis H37Rv at 6.25 ug/mL after 5 to 8 days; assay type: functional; outline: as §1

| SMILES | inhibition at 12.5 µg/mL [1] [%] | inhibition at 6.25 µg/mL [2] [%] |
| --- | --- | --- |
| Cc1ccc(C)c2c(CC(=O)N/N=C/c3ccccc3)cc(=O)oc12 | 70 |  |
| Cc1ccc2oc(=O)cc(CC(=O)N/N=C/c3ccccc3Cl)c2c1 |  | 34 |
| COc1cc(/C=N/NC(=O)Cc2cc(=O)oc3ccc(C)cc23)cc(OC)c1OC |  | 34 |
| COc1ccc(/C=N/NC(=O)Cc2cc(=O)oc3ccc(C)cc23)cc1OC |  | 29 |
| Cc1ccc2oc(=O)cc(CC(=O)N/N=C/c3ccc(F)cc3)c2c1 |  | 26 |
| COc1cc(/C=N/NC(=O)Cc2cc(=O)oc3c(C)ccc(C)c23)cc(OC)c1OC | 52 |  |
| Cc1ccc2oc(=O)cc(CC(=O)N/N=C/c3ccccc3)c2c1 |  | 34 |
| Cc1ccc(C)c2c(CC(=O)N/N=C/c3ccccc3Cl)cc(=O)oc12 | 48 |  |
| Cc1ccc(C)c2c(CC(=O)N/N=C/c3ccc(N(C)C)cc3)cc(=O)oc12 | 7 |  |
| COc1ccccc1/C=N/NC(=O)Cc1cc(=O)oc2c(C)ccc(C)c12 | 54 |  |
| Cc1cc2oc(=O)cc(CC(=O)N/N=C/c3ccc(Cl)cc3)c2cc1C | 32 |  |
| CSc1ccc(/C=N/NC(=O)Cc2cc(=O)oc3cc(C)c(C)cc23)cc1 | 6 |  |
| Cc1cc2oc(=O)cc(CC(=O)N/N=C/c3ccccc3[N+](=O)[O-])c2cc1C | 11 |  |
| Cc1ccc2oc(=O)cc(CC(=O)N/N=C/c3ccc(Cl)cc3)c2c1 |  | 19 |
| Cc1ccc2oc(=O)cc(CC(=O)N/N=C/c3cccc(Cl)c3)c2c1 |  | 21 |
| O=C(Cc1cc(=O)oc2cc(O)ccc12)N/N=C/c1cccc([N+](=O)[O-])c1 |  | 93 |
| COc1ccc(/C=N/NC(=O)Cc2cc(=O)oc3ccc(C)cc23)cc1 |  | 33 |
| Cc1ccc(C)c2c(CC(=O)N/N=C/c3ccccc3[N+](=O)[O-])cc(=O)oc12 | 65 |  |
| Cc1ccc(C)c2c(CC(=O)N/N=C/c3ccc(Cl)cc3)cc(=O)oc12 | 62 |  |
| Cc1ccc2oc(=O)cc(CC(=O)N/N=C/c3ccccc3O)c2c1 |  | 55 |
| COc1cccc(/C=N/NC(=O)Cc2cc(=O)oc3ccc(C)cc23)c1 |  | 19 |
| Cc1cc2oc(=O)cc(CC(=O)N/N=C/c3cccc([N+](=O)[O-])c3)c2cc1C | 31 |  |
| Cc1cc2oc(=O)cc(CC(=O)N/N=C/c3ccccc3Cl)c2cc1C | 17 |  |
| Cc1ccc(C)c2c(CC(=O)N/N=C/c3cccc([N+](=O)[O-])c3)cc(=O)oc12 | 39 |  |
| Cc1ccc2oc(=O)cc(CC(=O)N/N=C/c3cccc([N+](=O)[O-])c3)c2c1 |  | 19 |
